{
  "source": "ChEMBL document CHEMBL1129073",
  "about": "“Metabolically programmed polyamine analogue antidiarrheals” (J Med Chem, 1996)",
  "key": {"L1210 [1]": {"test_system": "L1210", "experiment": "In vitro inhibition of uptake [3H]-spermidine in L1210 (murine leukemia) cells.", "type": "functional, cell-based, Mus musculus"}, "L1210 [2]": {"test_system": "L1210", "experiment": "Ability to competitively inhibit uptake of radiolabeled spermidine in L1210 cells", "type": "functional, cell-based, Mus musculus", "in_short": "(§1)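 Murine L1210 leukemia cells in RPMI-1640 with 10% FBS and 1 mM aminoguanidine. Pellets washed in cold medium containing 1 mM SPD, dissolved in NaOH, scintillation counted. Ki from Lineweaver–Burke plots; Km(SPD) 2.1 μM; mean of ≥3 experiments.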"}, "L1210 [3]": {"test_system": "L1210", "experiment": "Ability to competitively inhibit radioligand spermidine transport in L1210 cells", "type": "functional, cell-based, Mus musculus", "in_short": "as §1"}, "L1210 [4]": {"test_system": "L1210", "experiment": "Growth inhibitory activity of compound on L1210 cells after 48 hours", "type": "functional, cell-based", "settings": "Mus musculus, L1210, 48 h", "in_short": "(§2)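 Murine L1210 leukemia cells were kept in log-phase suspension in RPMI-1640 with 10% FBS, 2% HEPES-MOPS, 1 mM aminoguanidine and 1 mM L-glutamine at 37 °C under 5% CO₂. They were dosed at 0.5–1.0 × 10⁵ cells/mL with analogue in sterile water, 0.2 μm filtered. For the 96 h value, cells were reseeded at 48 h. Cells were counted electronically. IC50 is the concentration giving 50% of control growth, net of the inoculum.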"}, "L1210 [5]": {"test_system": "L1210", "experiment": "Growth inhibitory activity of compound on L1210 cells after 96 hours", "type": "functional, cell-based", "settings": "Mus musculus, L1210, 96 h", "in_short": "as §2"}, "[6]": {"experiment": "Acute toxicity was assessed after ip administration of a single dose of 325 mg/kg to a group of 5 female CD-1 mice", "type": "organism-based", "design": "dose 325 mg/kg, route intraperitoneal", "settings": "CD-1, mouse, in vivo"}, "[7]": {"experiment": "Effect of Chronic compound treatment on polyamine homeostasis in mouse kidney (total[N+]) at total dose of 100 mg/kg", "type": "ADME, organism-based", "design": "dose 100 mg/kg", "settings": "in vivo", "in_short": "(§3)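 Groups of three female CD-1 mice were given 20 mg/kg/day as a single daily ip injection for 5 days (total 100 mg/kg, 215.3 μmol/kg). Mice were sacrificed 24 h after the last dose. Liver and kidney perchloric acid extracts were dansylated and run on HPLC, quantified against calibration curves. [N+] equivalents = 2[diamine] + 3[triamine] + 4[tetraamine], in nequiv/g wet weight, ±SD.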"}, "[8]": {"experiment": "Effect of Chronic compound treatment on polyamine homeostasis in mouse kidney (native[N+]) at total dose of 100 mg/kg", "type": "ADME, organism-based", "design": "dose 100 mg/kg", "settings": "in vivo", "in_short": "as §3"}, "[9]": {"experiment": "Effect of Chronic compound treatment on polyamine homeostasis in mouse liver (native[N+]) total dose of 100 mg/kg", "type": "ADME, organism-based", "design": "dose 100 mg/kg", "settings": "in vivo", "in_short": "as §3"}, "[10]": {"experiment": "Effect of Chronic compound treatment on polyamine homeostasis in mouse liver(total[N+]) total dose of 100 mg/kg", "type": "ADME, organism-based", "design": "dose 100 mg/kg", "settings": "in vivo", "in_short": "as §3"}, "[11]": {"experiment": "Effect of Chronic compound treatment on polyamine homeostasis in mouse kidney (native[N+]) at total dose of 90 mg/kg", "type": "ADME, organism-based", "design": "dose 90 mg/kg", "settings": "in vivo", "in_short": "(§4)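 Groups of three female CD-1 mice were dosed at 15 mg/kg/day for 6 days (total 90 mg/kg, 208.3 μmol/kg). Mice were sacrificed 1 day after the final dose. Liver and kidney perchloric acid extracts were dansylated and analysed by HPLC against calibration standards. [N+] equivalents = 2[diamine] + 3[triamine] + 4[tetraamine], in nequiv/g wet weight, ±SD.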"}, "[12]": {"experiment": "Effect of Chronic compound treatment on polyamine homeostasis in mouse liver(total[N+]) at total dose of 90 mg/kg", "type": "ADME, organism-based", "design": "dose 90 mg/kg", "settings": "in vivo", "in_short": "as §4"}, "[13]": {"experiment": "Effect of Chronic compound treatment on polyamine homeostasis in mouse liver (native[N+]) at total dose of 90 mg/kg", "type": "ADME, organism-based", "design": "dose 90 mg/kg", "settings": "in vivo", "in_short": "as §4"}, "L1210 (Mus musculus)": {"test_system": "L1210 (Mus musculus)", "experiment": "Growth inhibitory activity of compound on L1210 cells after 96 hours", "settings": "L1210, 96 h"}},
  "data": [
    {"smiles": "CCNCCCCNC1CCC(NCCCCNCC)CC1", "note": "(stereo unspecified)", "values": [
      {"measurement": "Ki", "setting": "L1210 [1]", "result": 3500, "unit": "nM"}
    ]},
    {"smiles": "c1cc(CNCCCCNCc2ccncc2)ccn1", "values": [
      {"measurement": "Ki", "setting": "L1210 [1]", "result": "> 500000", "unit": "nM"}
    ]},
    {"smiles": "CCNCCCNC1CCC(NCCCNCC)CC1", "note": "(stereo unspecified)", "values": [
      {"measurement": "Ki", "setting": "L1210 [1]", "result": 7900, "unit": "nM"}
    ]},
    {"smiles": "C(CCNCCCCNC12CC3CC(CC(C3)C1)C2)CNCCCCNC12CC3CC(CC(C3)C1)C2", "values": [
      {"measurement": "Ki", "setting": "L1210 [2]", "result": 2000, "unit": "nM"}
    ]},
    {"smiles": "C(CNC1CCNCC1)CNC1CCNCC1", "values": [
      {"measurement": "Ki", "setting": "L1210 [1]", "result": 60500, "unit": "nM"}
    ]},
    {"smiles": "C(CCNCCC1CCNCC1)CNCCC1CCNCC1", "values": [
      {"measurement": "Ki", "setting": "L1210 [1]", "result": 18100, "unit": "nM"}
    ]},
    {"smiles": "c1cc(NCCCNc2ccncc2)ccn1", "values": [
      {"measurement": "Ki", "setting": "L1210 [1]", "result": "> 500000", "unit": "nM"}
    ]},
    {"smiles": "CCNCCC(O)CNCCCCNCC(O)CCNCC", "note": "(stereo unspecified)", "values": [
      {"measurement": "Ki", "setting": "L1210 [3]", "result": 1800, "unit": "nM"},
      {"measurement": "IC50", "setting": "L1210 [4]", "result": 600, "unit": "nM"},
      {"measurement": "IC50", "setting": "L1210 [5]", "result": 50, "unit": "nM"},
      {"measurement": "LD50", "setting": "[6]", "result": 325, "unit": "mg/kg"},
      {"measurement": "LD50", "setting": "[7]", "result": 5427, "unit": "mg/kg"},
      {"measurement": "LD50", "setting": "[8]", "result": 3251, "unit": "mg/kg"},
      {"measurement": "LD50", "setting": "[9]", "result": 6118, "unit": "mg/kg"},
      {"measurement": "LD50", "setting": "[10]", "result": 6706, "unit": "mg/kg"}
    ]},
    {"smiles": "CCNCCCNCCCNCCCNCC", "note": "[BIS(ETHYL)NORSPERMINE]", "values": [
      {"measurement": "LD50", "setting": "[6]", "result": 325, "unit": "mg/kg"}
    ]},
    {"smiles": "CCNCCCCNCCCCNCCCCNCC", "note": "[DIETHYLHOMOSPERMINE]", "values": [
      {"measurement": "LD50", "setting": "[6]", "result": 325, "unit": "mg/kg"},
      {"measurement": "LD50", "setting": "[11]", "result": 1560, "unit": "mg/kg"},
      {"measurement": "LD50", "setting": "[12]", "result": 7806, "unit": "mg/kg"},
      {"measurement": "LD50", "setting": "[13]", "result": 5506, "unit": "mg/kg"},
      {"measurement": "IC50", "setting": "L1210 (Mus musculus)", "result": 50, "unit": "nM"}
    ]}
  ]
}
